Source: paper PMC5538437 (Genes & Development, 2017)

Tested on: 4EHP
Assay: Pull-down / coimmunoprecipitation with 4EHP in HEK293T cell lysates
Format: binding, human
Conditions: HEK293T cells, GFP-tagged protein and V5-SBP-4EHP, Western blot
In short: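 Streptavidin-bead pull-down from RNase A-treated HEK293T lysates of cells expressing V5-SBP-tagged 4EHP or eIF4E (wild type or mutants). Co-bound endogenous GYF2, 4E-T and 4E-BP1 were probed; for 4EHP, co-expressed GFP-4E-BP1 was also probed, with V5-SBP-MBP as negative control. Inputs and bound fractions were analysed by Western blot with anti-V5, anti-GFP, anti-GYF2 and other antibodies, using ECL detection.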

Row | Molecule | interaction with 4EHP in cells, overexpressed binding partner
1 | 4E-BP1 C: 4E-BP1 Y54A, L59A; canonical motif mutant | abolished its interaction with 4EHP
2 | GYF2 NC*: GYF2 L62D, F67D, I70D; non-canonical mutant (protein, UniProt Q6Y7W6 2-1299, looked up, variant L62D F67D I70D) GRB10-interacting GYF protein …: AAETQTLNFGPEWLRALSSGGSITSPPLSPALPKYKLADYRYGREEMLALFLKDNKIPSDDLDKEDLPDLQEEPLPPLALVPFTEEEQRNFSMSVNSAAVLRLTGRGGGGTVVGAPRGRSSSRGRGRGRGECGFYQRSFDEVEGVFGRGGGREMHRSQSWEERGDRRFEKPGRKDVGRPNFEEGGPTSVGRKHEFIRSESENWRIFREEQNGEDEDGGWRLAGSRRDGERWRPHSPDGPRSAGWREHMERRRRFEFDFRDRDDERGYRRVRSGSGSIDDDRDSLPEWCLEDAEEEMGTFDSSGAFLSLKKVQKEPIPEEQEMDFRPVDEGEECSDSEGSHNEEAKEPDKTNKKEGEKTDRVGVEASEETPQTSSSSARPGTPSDHQSQEASQFERKDEPKTEQTEKAEEETRMENSLPAKVPSRGDEMVADVQQPLSQIPSDTASPLLILPPPVPNPSPTLRPVETPVVGAPGMGSVSTEPDDEEGLKHLEQQAEKMVAYLQDSALDDERLASKLQEHRAKGVSIPLMHEAMQKWYYKDPQGEIQGPFNNQEMAEWFQAGYFTMSLLVKRACDESFQPLGDIMKMWGRVPFSPGPAPPPHMGELDQERLTRQQELTALYQMQHLQYQQFLIQQQYAQVLAQQQKAALSSQQQQQLALLLQQFQTLKMRISDQNIIPSVTRSVSVPDTGSIWELQPTASQPTVWEGGSVWDLPLDTTTPGPALEQLQQLEKAKAAKLEQERREAEMRAKREEEERKRQEELRRQQEEILRRQQEEERKRREEEELARRKQEEALRRQREQEIALRRQREEEERQQQEEALRRLEERRREEEERRKQEELLRKQEEEAAKWAREEEEAQRRLEENRLRMEEEAARLRHEEEERKRKELEVQRQKELMRQRQQQQEALRRLQQQQQQQQLAQMKLPSSSTWGQQSNTTACQSQATLSLAEIQKLEEERERQLREEQRRQQRELMKALQQQQQQQQQKLSGWGNVSKPSGTTKSLLEIQQEEARQMQKQQQQQQQHQQPNRARNNTHSNLHTSIGNSVWGSINTGPPNQWASDLVSSIWSNADTKNSNMGFWDDAVKEVGPRNSTNKNKNNASLSKSVGVSNRQNKKVEEEEKLLKLFQGVNKAQDGFTQWCEQMLHALNTANNLDVPTFVSFLKEVESPYEVHDYIRAYLGDTSEAKEFAKQFLERRAKQKANQQRQQQQLPQQQQQQPPQQPPQQPQQQDSVWGMNHSTLHSVFQTNQSNNQQSNFEAVQSGKKKKKQKMVRADPSLLGFSVNASSERLNMGEIETLDDY | did not affect binding to overexpressed 4EHP in human cells
3 | GYF2 A1*: GYF2 P78D, L79A; auxiliary site 1 mutant (protein, UniProt Q6Y7W6 2-1299, looked up, variant P78D L79A) GRB10-interacting GYF protein …: AAETQTLNFGPEWLRALSSGGSITSPPLSPALPKYKLADYRYGREEMLALFLKDNKIPSDLLDKEFLPILQEEPLPDAALVPFTEEEQRNFSMSVNSAAVLRLTGRGGGGTVVGAPRGRSSSRGRGRGRGECGFYQRSFDEVEGVFGRGGGREMHRSQSWEERGDRRFEKPGRKDVGRPNFEEGGPTSVGRKHEFIRSESENWRIFREEQNGEDEDGGWRLAGSRRDGERWRPHSPDGPRSAGWREHMERRRRFEFDFRDRDDERGYRRVRSGSGSIDDDRDSLPEWCLEDAEEEMGTFDSSGAFLSLKKVQKEPIPEEQEMDFRPVDEGEECSDSEGSHNEEAKEPDKTNKKEGEKTDRVGVEASEETPQTSSSSARPGTPSDHQSQEASQFERKDEPKTEQTEKAEEETRMENSLPAKVPSRGDEMVADVQQPLSQIPSDTASPLLILPPPVPNPSPTLRPVETPVVGAPGMGSVSTEPDDEEGLKHLEQQAEKMVAYLQDSALDDERLASKLQEHRAKGVSIPLMHEAMQKWYYKDPQGEIQGPFNNQEMAEWFQAGYFTMSLLVKRACDESFQPLGDIMKMWGRVPFSPGPAPPPHMGELDQERLTRQQELTALYQMQHLQYQQFLIQQQYAQVLAQQQKAALSSQQQQQLALLLQQFQTLKMRISDQNIIPSVTRSVSVPDTGSIWELQPTASQPTVWEGGSVWDLPLDTTTPGPALEQLQQLEKAKAAKLEQERREAEMRAKREEEERKRQEELRRQQEEILRRQQEEERKRREEEELARRKQEEALRRQREQEIALRRQREEEERQQQEEALRRLEERRREEEERRKQEELLRKQEEEAAKWAREEEEAQRRLEENRLRMEEEAARLRHEEEERKRKELEVQRQKELMRQRQQQQEALRRLQQQQQQQQLAQMKLPSSSTWGQQSNTTACQSQATLSLAEIQKLEEERERQLREEQRRQQRELMKALQQQQQQQQQKLSGWGNVSKPSGTTKSLLEIQQEEARQMQKQQQQQQQHQQPNRARNNTHSNLHTSIGNSVWGSINTGPPNQWASDLVSSIWSNADTKNSNMGFWDDAVKEVGPRNSTNKNKNNASLSKSVGVSNRQNKKVEEEEKLLKLFQGVNKAQDGFTQWCEQMLHALNTANNLDVPTFVSFLKEVESPYEVHDYIRAYLGDTSEAKEFAKQFLERRAKQKANQQRQQQQLPQQQQQQPPQQPPQQPQQQDSVWGMNHSTLHSVFQTNQSNNQQSNFEAVQSGKKKKKQKMVRADPSLLGFSVNASSERLNMGEIETLDDY | did not affect binding to overexpressed 4EHP in human cells
4 | GYF1 NC*: GYF1 L60D, F65D, V68D; non-canonical mutant (protein, UniProt O75420 1-1035, looked up, variant L60D F65D V68D) GRB10-interacting GYF protein …: MAAETLNFGPEWLRALSGGGSVASPPPSPAMPKYKLADYRYGREEMLALYVKENKVPEEDQDKEDAADLQDEPLQPLALEPLTEEEQRNFSLSVNSVAVLRLMGKGAGPPLAGTSRGRGSTRSRGRGRGDSCFYQRSIEEGDGAFGRSPREIQRSQSWDDRGERRFEKSARRDGARCGFEEGGAGPRKEHARSDSENWRSLREEQEEEEEGSWRLGAGPRRDGDRWRSASPDGGPRSAGWREHGERRRKFEFDLRGDRGGCGEEEGRGGGGSSHLRRCRAPEGFEEDKDGLPEWCLDDEDEEMGTFDASGAFLPLKKGPKEPIPEEQELDFQGLEEEEEPSEGLEEEGPEAGGKELTPLPPQEEKSSSPSPLPTLGPLWGTNGDGDETAEKEPPAAEDDIRGIQLSPGVGSSAGPPGDLEDDEGLKHLQQEAEKLVASLQDSSLEEEQFTAAMQTQGLRHSAAATALPLSHGAARKWFYKDPQGEIQGPFTTQEMAEWFQAGYFSMSLLVKRGCDEGFQPLGEVIKMWGRVPFAPGPSPPPLLGNMDQERLKKQQELAAAALYQQLQHQQFLQLVSSRQLPQCALREKAALGDLTPPPPPPPQQQQQQLTAFLQQLQALKPPRGGDQNLLPTMSRSLSVPDSGRLWDVHTSASSQSGGEASLWDIPINSSTQGPILEQLQLQHKFQERREVELRAKREEEERKRREEKRRQQQQEEQKRRQEEEELFRRKHVRQQELLLKLLQQQQAVPVPPAPSSPPPLWAGLAKQGLSMKTLLELQLEGERQLHKQPPPREPARAQAPNHRVQLGGLGTAPLNQWVSEAGPLWGGPDKSGGGSSGLGLWEDTPKSGGSLVRGLGLKNSRSSPSLSDSYSHLSGRPIRKKTEEEEKLLKLLQGIPRPQDGFTQWCEQMLHTLSATGSLDVPMAVAILKEVESPYDVHDYIRSCLGDTLEAKEFAKQFLERRAKQKASQQRQQQQEAWLSSASLQTAFQANHSTKLGPGEGSKAKRRALMLHSDPSILGYSLHGSSGEIESVDDY | did not affect binding to overexpressed 4EHP in human cells
5 | GYF1 A1*: GYF1 P76D, L77A; auxiliary site 1 mutant (protein, UniProt O75420 1-1035, looked up, variant P76D L77A) GRB10-interacting GYF protein …: MAAETLNFGPEWLRALSGGGSVASPPPSPAMPKYKLADYRYGREEMLALYVKENKVPEELQDKEFAAVLQDEPLQDAALEPLTEEEQRNFSLSVNSVAVLRLMGKGAGPPLAGTSRGRGSTRSRGRGRGDSCFYQRSIEEGDGAFGRSPREIQRSQSWDDRGERRFEKSARRDGARCGFEEGGAGPRKEHARSDSENWRSLREEQEEEEEGSWRLGAGPRRDGDRWRSASPDGGPRSAGWREHGERRRKFEFDLRGDRGGCGEEEGRGGGGSSHLRRCRAPEGFEEDKDGLPEWCLDDEDEEMGTFDASGAFLPLKKGPKEPIPEEQELDFQGLEEEEEPSEGLEEEGPEAGGKELTPLPPQEEKSSSPSPLPTLGPLWGTNGDGDETAEKEPPAAEDDIRGIQLSPGVGSSAGPPGDLEDDEGLKHLQQEAEKLVASLQDSSLEEEQFTAAMQTQGLRHSAAATALPLSHGAARKWFYKDPQGEIQGPFTTQEMAEWFQAGYFSMSLLVKRGCDEGFQPLGEVIKMWGRVPFAPGPSPPPLLGNMDQERLKKQQELAAAALYQQLQHQQFLQLVSSRQLPQCALREKAALGDLTPPPPPPPQQQQQQLTAFLQQLQALKPPRGGDQNLLPTMSRSLSVPDSGRLWDVHTSASSQSGGEASLWDIPINSSTQGPILEQLQLQHKFQERREVELRAKREEEERKRREEKRRQQQQEEQKRRQEEEELFRRKHVRQQELLLKLLQQQQAVPVPPAPSSPPPLWAGLAKQGLSMKTLLELQLEGERQLHKQPPPREPARAQAPNHRVQLGGLGTAPLNQWVSEAGPLWGGPDKSGGGSSGLGLWEDTPKSGGSLVRGLGLKNSRSSPSLSDSYSHLSGRPIRKKTEEEEKLLKLLQGIPRPQDGFTQWCEQMLHTLSATGSLDVPMAVAILKEVESPYDVHDYIRSCLGDTLEAKEFAKQFLERRAKQKASQQRQQQQEAWLSSASLQTAFQANHSTKLGPGEGSKAKRRALMLHSDPSILGYSLHGSSGEIESVDDY | did not affect binding to overexpressed 4EHP in human cells
